Molecules are shown by their SMILES. Screen size: about 220,000 compounds; about 630 (0.29%) were called active. This is one part of a sample in which actives are shown more often than they occur. Values without a mark were called inactive.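 The calls were made as follows: active = activation above its plate's cutoff, the mean activation of the plate's test wells plus 3 SD (cut at about 12% in these data); inactive = the rest.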

Mucolipin-3 (Homo sapiens), sequence (Q8TDD5 whole entry, looked up): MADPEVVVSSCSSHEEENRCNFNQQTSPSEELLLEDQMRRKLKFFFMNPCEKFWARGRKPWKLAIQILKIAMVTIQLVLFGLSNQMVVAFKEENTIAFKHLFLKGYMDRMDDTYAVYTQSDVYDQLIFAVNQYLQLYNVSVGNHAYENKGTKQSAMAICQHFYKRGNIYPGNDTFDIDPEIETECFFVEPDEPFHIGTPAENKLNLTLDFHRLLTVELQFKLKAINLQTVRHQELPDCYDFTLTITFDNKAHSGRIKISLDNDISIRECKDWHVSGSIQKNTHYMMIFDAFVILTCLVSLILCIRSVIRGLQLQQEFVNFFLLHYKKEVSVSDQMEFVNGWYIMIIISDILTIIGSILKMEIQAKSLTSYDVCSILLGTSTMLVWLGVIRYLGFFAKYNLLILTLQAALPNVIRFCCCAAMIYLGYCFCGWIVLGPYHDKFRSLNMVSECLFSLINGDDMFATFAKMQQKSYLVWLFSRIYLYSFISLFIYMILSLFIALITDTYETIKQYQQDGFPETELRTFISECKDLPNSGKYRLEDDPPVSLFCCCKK

This test addresses Mucolipin-3 (Homo sapiens) (UniProt Q8TDD5). The experiment in a line: activators of mucolipin-3 cation channel – cell-based, HEK293 TRPML3-YFP, Fluo-8 calcium fluorescence, 3 µM, primary screen (AID 1448).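 Also: 0% = DMSO only wells and 100% = carbachol wells.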 Particulars: at 3 µM, stronger effect = higher value, 100% = the carbachol control signal. In short, it runs like this: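 Material: HEK293 cells stably carrying human TRPML3-YFP; compound dosing: single dose, 3 µM final nominal compound, 0.3% DMSO final; incubation: 1-h 37 °C dye load, 5-s basal, 120-s post-compound reads; technique: Fluo-8 intracellular calcium fluorescence, excitation 470-495 nm, emission 515-575 nm; read-out basis: percent activation from peak-to-basal fluorescence ratio, scaled between DMSO and carbachol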
On to `CC(C[N+](C)(C)C)OC(N)=O` (stereo not drawn), for which the activation is 3.52%.

For the molecule `Cn1c(SCC(=O)c2ccc(F)cc2)nnc1-c1ccccn1`, the activation is -0.33%.

On to `COc1ccc(N2C(=O)/C(=C\c3ccco3)N=C2SCC(N)=O)cc1Cl`, for which the activation is 0.09%.

With `CCN1/C(=C\c2ccc3ccccc3[n+]2CC)Sc2cc(C)ccc21`, the activation was 16.6% (active).

In the case of `O=C(NNS(=O)(=O)Cc1ccccc1)c1ccc([N+](=O)[O-])cc1`, the activation is 0.34%.

For the molecule `COc1ccc(Cl)cc1N(CC(=O)N/N=C/c1ccc(OCC(N)=O)cc1)S(C)(=O)=O`, the activation is 0.86%.

`CCOC(=O)CC1C(=O)NCCN1c1nc2c(C)cccn2c(=O)c1/C=C1\SC(=S)N(C(C)CC)C1=O` (stereo not drawn): the activation was 11.9% (active).

Take `COc1ccc(N(Cc2ccccc2)S(=O)(=O)c2cccc(C(=O)O)c2)cc1`: the activation was 0.34%.

As to `CC(C)CN(CC(C)C)CC(O)CN(c1ccccc1)S(=O)(=O)c1ccccc1[N+](=O)[O-]` (stereo not drawn), the activation was -1.13%.

Turning to `Cc1ccc(O)c(NC(=S)NC(=O)COc2ccc(Br)cc2)c1`, the activation is 20.5% (active).

For `Cn1c2c(c(=O)n(C)c1=O)C(c1cccc(F)c1)C(C#N)=C(N)O2` (stereo not drawn), the activation was 0.03%.

As for `COCCCNC(=S)NC(=O)c1ccccc1`, the activation is 0.01%.

As for `CCc1ccc2ncc(C(=O)c3ccccc3)c(N3CCOCC3)c2c1`, the activation was -0.05%.

Consider `CC(=O)c1ccc(-c2ccc(Cn3c(C)nc4cc(N)c(C)nc43)cc2)cc1`, for which the activation is 0.69%.

For `CCOC(=O)N1CCN(C(=O)CN(c2ccc(C)c(C)c2)S(=O)(=O)c2ccccc2)CC1`, the activation was 0.07%.

In the case of `O=C(NCCN1CCOCC1)c1ccc2c(c1)N(Cc1ccc(Cl)cc1)CCS2`, the activation was 0.23%.

As to `COc1cccc(CC(=O)N2CCCC(CCC(=O)N3CCN(c4ccccn4)CC3)C2)c1` (stereo not drawn), the activation was 2.9%.

Regarding `CC(C)CCC(C)NC(=O)c1ccc2nccnc2c1` (stereo not drawn), the activation is -0.61%.

On to `Cc1cccc(CSc2ccc(-c3cccs3)nn2)c1`, for which the activation was 0.19%.

For the molecule `O=C(Nc1nc2ccc([N+](=O)[O-])cc2s1)c1ccncc1`, the activation was 1.14%.

As for `COCc1[nH][nH]c(=O)c1C=Nc1ccc(F)cc1F`, the activation was 0.21%.

For the molecule `COc1ccc(S(=O)(=O)N(C)CC(=O)N2CCCC2)cc1Cl`, the activation is 0.85%.

On to `O=C(NC(CC(=O)N1CCN(c2ccccc2)CC1)c1ccccc1)c1ccccc1Cl` (stereo not drawn), for which the activation is -0.24%.

Take `COc1ccc(-c2noc(CSc3ccc(C)cc3)n2)cc1`: the activation is 0.35%.

With `CCn1c(SCC(=O)Nc2nccs2)nnc1-c1ccco1`, the activation is 0.4%.

With `COc1cc(OC)cc(C(=O)N[C@H](C(=O)OCC(=O)NC(C)c2ccccc2)C(C)C)c1` (stereo partly drawn), the activation was 17.2% (active).

Turning to `COc1ccc(CNC(=O)CN(Cc2ccc(Cl)cc2)S(C)(=O)=O)cc1`, the activation was 0.83%.

In the case of `CCOc1cc(/C=C(\C#N)c2nc(-c3cccs3)c(NC(C)=O)s2)ccc1O`, the activation was 9.68%.

Consider `Cc1cccc(C)c1N1CCN(S(=O)(=O)N2CCOCC2)CC1`, for which the activation is 1.69%.

`O=C(O)C(c1ccccc1)C1(O)CCCCC1` (stereo not drawn): the activation is 1.12%.

For `CC(C)Cc1nc(Cl)c(C#N)c2c1CCC2`, the activation was -0.84%.

Consider `COc1ccc(C(=O)NC(=S)NNC(=O)CCc2ccccc2)cc1`, for which the activation was 2.05%.

As to `CCC(C)(C)c1ccc(OCC(=O)N(C)C)c(C(C)(C)CC)c1`, the activation is 0.49%.

For `CC1CCCC(NC(=O)COC(=O)[C@@H]2CC(O)CN2S(=O)(=O)c2ccc3c(c2)OCCO3)C1C` (stereo partly drawn), the activation was 0.86%.

For the molecule `CC1=C(C)CC2C(=O)N(c3cccc4ccccc34)C(=O)C2C1` (stereo not drawn), the activation is 0.86%.

With `Cc1cs/c(=N\N=C\c2ccc(O)cc2)n1Cc1ccco1`, the activation is -0.12%.

On to `CCOc1cc(/C=C2/C(=N)N3OC(C)=CC3=NC2=O)ccc1OC`, for which the activation is 0.9%.

Take `COc1ccc(S(=O)(=O)NC(C)C(=O)Nc2cccc([N+](=O)[O-])c2)cc1` (stereo not drawn): the activation was -0.47%.

`O=C(CCc1ccccc1)Nc1ncc([N+](=O)[O-])s1`: the activation is 8.03%.

In the case of `CCN(CC)c1ccc2cc(C(N)=O)/c(=N\NC(=O)c3ccncc3)oc2c1`, the activation was 22.1% (active).

`Cc1cc(C)cc(C(=O)NCC(=O)OCC(=O)N2CCCCC2)c1`: the activation was 0.67%.

As for `CN(c1ccccc1)c1ccc(/C=c2\s/c(=C(/C#N)C(=O)C(C)(C)C)n(Cc3ccco3)c2=O)cc1`, the activation is 14.8% (active).

With `O=C(COC(=O)c1c2c(nc3ccccc13)/C(=C\c1cccs1)CCC2)Nc1ccccc1Cl`, the activation was 0.46%.

Consider `COCCNC(=O)C(OC(=O)c1cccs1)c1ccc(F)cc1` (stereo not drawn), for which the activation is 0.35%.

For the molecule `CCOc1ccc(CN2CCN(Cc3ccc(C)o3)CC2CCO)cc1` (stereo not drawn), the activation is 1.1%.

Take `CCCCC(=O)NNC(=S)NC(=O)C(c1ccccc1)c1ccccc1`: the activation was 74.5% (active).

Consider `COc1ccc(S(=O)(=O)N2CCCC2)c(C)c1C`, for which the activation was 13.3% (active).

In the case of `O=C(CSc1nc2ccc(Nc3nc(N4CCOCC4)nc(N4CCOCC4)n3)cc2s1)NCc1ccco1`, the activation is 0.56%.

Consider `Cc1sc2ncnc(Sc3nc4ccccc4s3)c2c1C`, for which the activation is 0.98%.

`O=C(CC(O)(C(F)(F)F)C(F)(F)F)Nc1ccc(Cl)c(Cl)c1`: the activation was 17.3% (active).

As to `COc1ccc(-c2noc(-c3ccc(C)cc3)n2)cc1`, the activation was 1.08%.

As to `CCN(CC)S(=O)(=O)c1ccc2c3c(cccc13)C(=O)S2`, the activation was 12.9% (active).

As for `CCOc1ccc(NC(=O)NNC(=O)c2ccc(Cl)cc2Cl)cc1`, the activation was 0.56%.

Regarding `Cc1cc(Cl)ccc1OCc1nc(-c2ccncc2)no1`, the activation was -0.07%.

Take `COc1ccc(S(=O)(=O)N2CCCCC2)cc1Br`: the activation was 9.19%.

Regarding `Cc1nc2sc(C(=O)c3ccccc3)c(N)c2c2c1CCCC2`, the activation is -0.35%.

Regarding `Cc1cc2nc3c(=O)n(Cc4ccccc4)c(=O)[nH]c3nc2cc1N`, the activation was 23.9% (active).

Consider `CC(NC(=O)C(C)(C)C)C(c1cccs1)N1CCN(Cc2ccccc2)CC1` (stereo not drawn), for which the activation was -0.4%.

For `Cc1ccc(O)c(NC(=O)COc2cc(C)ccc2C)c1`, the activation was 0.83%.

In the case of `Oc1ccc2ccc3cccc[n+]3c2c1`, the activation is 14.6% (active).

For the molecule `CN(C)c1ccc(/C=C2\NC(=S)N(Cc3ccccc3)C2=O)cc1`, the activation was 19.5% (active).

Consider `CCN(CC)S(=O)(=O)c1ccc(C)c(NC(=O)COc2ccc(Br)cc2Cl)c1`, for which the activation is 0.13%.

Consider `COc1cc(-c2cc(C(=O)OCC(=O)Nc3ccc4c(c3)OCO4)c3ccccc3n2)cc(OC)c1OC`, for which the activation was -0.31%.

For the origin of these results see PubChem BioAssay AID1448 (The Scripps Research Institute Molecular Screening Center, 2008).
